ChEMBL document CHEMBL1131384, “Synthesis and structure-activity relationships of potent and orally active 5-HT4 receptor antagonists: indazole and benzimidazolone derivatives” (J Med Chem, 1998)

Assays:
[1] = molecular target: 5-hydroxytryptamine receptor 4 (Rattus norvegicus) (UniProt Q62758); assay: Antagonistic activity evaluated by ability to block serotonin induced relaxation via 5-hydroxytryptamine 4 receptor) in carbamylcholine (10e-6 M) contracted esophagus at a concentration of 0.1 mg/kg (p.o.); type: functional, organism-based; design: dose 0.1 mg/kg
How it was run: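 Rats were dosed with the antagonist by oral gavage. Esophagus was removed 3 h after dosing and challenged ex vivo with serotonin. Read-out was % relaxation of the carbamylcholine-contracted tissue to 10^-6 M 5-HT, given as mean ± SEM with the number of determinations.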

[2] = molecular target: 5-hydroxytryptamine receptor 4 (Rattus norvegicus) (UniProt Q62758); assay: Antagonistic activity of compound was evaluated by ability to block serotonin induced relaxation (mediated by activation of 5-hydroxytryptamine 4 receptor) in carbamylcholine (10e-6 M) contracted esophagus at a concentration of 3*10e-7 M.; type: functional
How it was run: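 Isolated rat esophagus precontracted with carbamylcholine (10^-6 M), then challenged with serotonin (1 μM) in the presence of antagonist at the stated concentration or vehicle. Read-out is % relaxation to serotonin, given as mean ± SEM with the number of determinations.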

[3] = molecular target: Adrenergic receptor alpha-1 (Rattus norvegicus) (UniProt P15823+P23944+P43140); assay: Affinity for the alpha-1 adrenergic receptor determined by the displacement of [3H]prazosin from rat whole brain tissue.; type: tissue-based
[4] = molecular target: 5-hydroxytryptamine receptor 4 (Rattus norvegicus) (UniProt Q62758); assay: Antagonistic activity by ability to block serotonin induced relaxation (mediated by activation of 5-hydroxytryptamine 4 receptor) in carbamylcholine (10e-6 M) contracted esophagus at a concentration of 10e-6 M.; type: functional, tissue-based
How it was run: (§1)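 Isolated rat esophagus precontracted with carbamylcholine (10^-6 M). Tissue was challenged with serotonin (1 µM) in the presence of the antagonist at a given concentration or of vehicle. Relaxation was recorded as % relaxation to 10^-6 M 5-HT, given as mean ± SEM with the number of determinations.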

[5] = molecular target: 5-hydroxytryptamine receptor 4 (Rattus norvegicus) (UniProt Q62758); assay: Antagonistic activity by ability to block serotonin induced relaxation (mediated by activation of 5-hydroxytryptamine 4 receptor) in carbamylcholine (10e-6 M) contracted esophagus at a concentration of 10e-7 M.; type: functional, tissue-based; how it was run: as §1

5-hydroxytryptamine receptor 4 (Rattus norvegicus), sequence (Q62758 whole entry): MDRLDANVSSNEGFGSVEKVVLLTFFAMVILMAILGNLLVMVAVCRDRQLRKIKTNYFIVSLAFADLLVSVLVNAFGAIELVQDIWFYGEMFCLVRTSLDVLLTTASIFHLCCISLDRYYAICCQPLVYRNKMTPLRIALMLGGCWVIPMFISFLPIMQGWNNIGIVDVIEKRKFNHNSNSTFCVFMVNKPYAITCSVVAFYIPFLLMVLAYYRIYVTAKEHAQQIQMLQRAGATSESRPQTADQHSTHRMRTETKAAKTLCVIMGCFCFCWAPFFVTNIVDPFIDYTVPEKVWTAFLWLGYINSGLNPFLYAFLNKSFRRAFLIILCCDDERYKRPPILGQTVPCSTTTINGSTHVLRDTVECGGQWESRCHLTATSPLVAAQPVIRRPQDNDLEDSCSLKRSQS

Question: Which results are given for `CC(C)n1nc(C(=O)NCCCN2CCCCC2)c2ccccc21`?
Answer: Relaxation [1]: 15%; Relaxation [2]: 14.3%; pKi [3]: < 4.5; Relaxation [4]: 6.3%; Relaxation [5]: 27.3%
